≈ marks a conversion by molar mass, not a printed value.
How the values were obtained:
A549 = assay: Cytotoxicity against human A549 cells by MTT assay; assay type: functional, cell-based
Summary of the method: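 A549 human lung cancer cells, MTT read-out, mitomycin as positive control; IC50 reported in μM.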

Bacillus subtilis = assay: Antibacterial activity against Bacillus subtilis ATCC 6633 after 24 hrs by serial dilution technique; assay type: functional; conditions: ATCC 6633, 24 h
Micrococcus = assay: Antibacterial activity against Micrococcus tetragenus ATCC 13623 after 24 hrs by serial dilution technique; assay type: functional; conditions: ATCC 13623, 24 h
Micrococcus luteus = assay: Antibacterial activity against Micrococcus luteus ATCC 49732 after 24 hrs by serial dilution technique; assay type: functional; conditions: ATCC 49732, 24 h
Staphylococcus albus = assay: Antibacterial activity against Staphylococcus albus ATCC 8799 after 24 hrs by serial dilution technique; conditions: ATCC 8799, 24 h
Vibrio parahaemolyticus = assay: Antibacterial activity against Vibrio parahaemolyticus ATCC 17802 after 24 hrs by serial dilution technique; assay type: functional; conditions: ATCC 17802, 24 h
Bacillus cereus [1] = assay: Antibacterial activity against Bacillus cereus ACCC 11077 after 24 hrs by serial dilution technique; assay type: functional; conditions: ACCC 11077, 24 h
Vibrio anguillarum = assay: Antibacterial activity against Vibrio anguillarum ATCC 19019 after 24 hrs by serial dilution technique; assay type: functional; conditions: ATCC 19019, 24 h
Staphylococcus aureus = assay: Antibacterial activity against Staphylococcus aureus ATCC 27154 after 24 hrs by serial dilution technique; assay type: functional; conditions: ATCC 27154, 24 h
Escherichia coli = assay: Antibacterial activity against Escherichia coli ATCC 25922 after 24 hrs by serial dilution technique; assay type: functional; conditions: ATCC 25922, 24 h
Bacillus cereus [2] = assay: Ratio of ciprofloxacin MIC to compound MIC for Bacillus cereus ACCC 11077; assay type: functional

Compound | MIC (Bacillus subtilis) [µM] | MIC (Micrococcus) [µM] | MIC (Micrococcus luteus) [µM] | MIC (Staphylococcus albus) [µM] | MIC (Bacillus cereus [1]) [µM] | MIC (Vibrio anguillarum) [µM] | MIC (Staphylococcus aureus) [µM] | MIC (Escherichia coli) [µM] | IC50 (A549) [µM] | MIC (Vibrio parahaemolyticus) [µM] | Ratio (Bacillus cereus [2])
COc1cc(OC(C)=O)c2c(c1O)C(=O)c1cc(C)c(O)cc1C2=O | > 200 | > 200 | > 200 | > 200 | > 200 | > 200 | > 200 | > 200 | – | > 200 | –
COc1cc(O)c2c(c1OC(C)=O)C(=O)c1cc(C)c(OC(C)=O)cc1C2=O | > 200 | 200 (≈ 76.9 µg/mL) | 200 (≈ 76.9 µg/mL) | > 200 | > 200 | > 200 | > 200 | > 200 | – | > 200 | –
O=C(O)c1cn(C2CC2)c2cc(N3CCNCC3)c(F)cc2c1=O [CIPROFLOXACIN] | 0.312 (≈ 0.103 µg/mL) | 0.039 (≈ 0.0129 µg/mL) | 2.5 (≈ 0.828 µg/mL) | 0.312 (≈ 0.103 µg/mL) | 1.25 (≈ 0.414 µg/mL) | 0.078 (≈ 0.0258 µg/mL) | 0.156 (≈ 0.0517 µg/mL) | 0.156 (≈ 0.0517 µg/mL) | – | 0.078 (≈ 0.0258 µg/mL) | –
COc1cc(O)c2c(c1O)C(=O)c1cc(C)c(O)cc1C2=O | > 200 | > 200 | > 200 | > 200 | > 200 | > 200 | > 200 | > 200 | > 50 | > 200 | –
COc1cc(O)c2c(c1O)C(=O)c1cc(C)ccc1C2=O [AUSTROCORTIRUBIN] | > 200 | > 200 | > 200 | > 200 | > 200 | > 200 | > 200 | > 200 | > 50 | > 200 | –
CO[C@@]12[C@H](COC(N)=O)C3=C(C(=O)C(C)=C(N)C3=O)N1C[C@@H]1N[C@@H]12 [MITOMYCIN] | – | – | – | – | – | – | – | – | 3 | – | –
COc1cc(OC(C)=O)c2c(c1OC(C)=O)C(=O)c1cc(C)c(OC(C)=O)cc1C2=O | 35 (≈ 14.9 µg/mL) | > 140 | 140 (≈ 59.7 µg/mL) | 70 (≈ 29.8 µg/mL) | 140 (≈ 59.7 µg/mL) | 140 (≈ 59.7 µg/mL) | > 140 | > 140 | > 50 | > 140 | –
COc1cc(O)c2c(c1OC(C)=O)C(=O)c1cc(C)c(O)cc1C2=O | > 200 | > 200 | > 200 | 100 (≈ 34.2 µg/mL) | > 200 | > 200 | 100 (≈ 34.2 µg/mL) | > 200 | – | > 200 | –
COc1cc(OC(C)=O)c2c(c1O)C(=O)c1cc(C)c(OC(C)=O)cc1C2=O | 50 (≈ 19.2 µg/mL) | > 200 | > 200 | 50 (≈ 19.2 µg/mL) | > 200 | > 200 | > 200 | > 200 | – | > 200 | –
COc1cc(OC(C)=O)c2c(c1OC(C)=O)C(=O)c1cc(C)c(O)cc1C2=O | 5 (≈ 1.92 µg/mL) | 9.4 (≈ 3.61 µg/mL) | > 150 | > 150 | 37.5 (≈ 14.4 µg/mL) | 4.7 (≈ 1.81 µg/mL) | > 150 | > 150 | – | 75 (≈ 28.8 µg/mL) | –
COc1cc(O)c2c(c1O)C(=O)c1cc(C)c(OC(C)=O)cc1C2=O | 12.5 (≈ 4.28 µg/mL) | > 200 | > 200 | > 200 | 50 (≈ 17.1 µg/mL) | > 200 | > 200 | > 200 | – | > 200 | –
COc1cc(O)c2c(c1OC(C)=O)C(=O)c1cc(C)ccc1C2=O | > 200 | > 200 | > 200 | > 200 | > 200 | > 200 | > 200 | > 200 | – | > 200 | –

The next lines start with results.

MIC (Bacillus subtilis) [µM] | MIC (Micrococcus) [µM] | MIC (Micrococcus luteus) [µM] | MIC (Staphylococcus albus) [µM] | MIC (Bacillus cereus [1]) [µM] | MIC (Vibrio anguillarum) [µM] | MIC (Staphylococcus aureus) [µM] | MIC (Escherichia coli) [µM] | Compound | IC50 (A549) [µM] | MIC (Vibrio parahaemolyticus) [µM] | Ratio (Bacillus cereus [2])
0.625 (≈ 0.2 µg/mL) | 1.25 (≈ 0.4 µg/mL) | 20 (≈ 6.41 µg/mL) | 5 (≈ 1.6 µg/mL) | 10 (≈ 3.2 µg/mL) | 2.5 (≈ 0.801 µg/mL) | 2.5 (≈ 0.801 µg/mL) | 2.5 (≈ 0.801 µg/mL) | COC1=CC(=O)c2cc3c(c(O)c2C1=O)C[C@](C)(O)[C@H](O)[C@H]3O | 4.56 | 1.25 (≈ 0.4 µg/mL) | –
> 100 | 0.78 (≈ 0.264 µg/mL) | > 100 | > 100 | 50 (≈ 16.9 µg/mL) | 25 (≈ 8.46 µg/mL) | 1.56 (≈ 0.528 µg/mL) | 0.78 (≈ 0.264 µg/mL) | COc1cc(O)c2c(c1O)[C@H](OC)[C@H]1C[C@](C)(O)[C@H](O)C[C@H]1C2=O | > 50 | 25 (≈ 8.46 µg/mL) | –
0.312 (≈ 0.0949 µg/mL) | 0.625 (≈ 0.19 µg/mL) | 10 (≈ 3.04 µg/mL) | 2.5 (≈ 0.761 µg/mL) | 0.312 (≈ 0.0949 µg/mL) | 1.25 (≈ 0.38 µg/mL) | 1.25 (≈ 0.38 µg/mL) | 1.25 (≈ 0.38 µg/mL) | COC1=CC(=O)c2c(cc3c(c2O)C[C@@H](O)[C@@](C)(O)C3)C1=O [NIGROSPORIN B] | 3.32 | 0.625 (≈ 0.19 µg/mL) | –
12.5 (≈ 4.25 µg/mL) | 3.12 (≈ 1.06 µg/mL) | > 100 | > 100 | 12.5 (≈ 4.25 µg/mL) | 3.12 (≈ 1.06 µg/mL) | 0.78 (≈ 0.265 µg/mL) | 1.56 (≈ 0.531 µg/mL) | COc1cc(O)c2c(c1O)[C@H](O)[C@H]1C[C@](C)(O)[C@H](O)[C@@H](O)[C@@H]1C2=O [9ALPHA-HYDROXYHALOROSELLINIA A] | 41.5 | 3.12 (≈ 1.06 µg/mL) | –
0.78 (≈ 0.283 µg/mL) | 0.195 (≈ 0.0707 µg/mL) | 100 (≈ 36.2 µg/mL) | 200 (≈ 72.5 µg/mL) | 0.0488 (≈ 0.0177 µg/mL) | 0.0975 (≈ 0.0353 µg/mL) | > 200 | > 200 | COC1=CC(=O)c2c(O)c3c(c(O)c2C1=O)C[C@](C)(O)[C@H](OC(C)=O)C3 | 5.25 | 0.78 (≈ 0.283 µg/mL) | 25
3.12 (≈ 1.05 µg/mL) | 3.12 (≈ 1.05 µg/mL) | 100 (≈ 33.6 µg/mL) | 3.12 (≈ 1.05 µg/mL) | 3.12 (≈ 1.05 µg/mL) | 0.39 (≈ 0.131 µg/mL) | 1.56 (≈ 0.525 µg/mL) | 1.56 (≈ 0.525 µg/mL) | COC1=CC(=O)c2c(O)c3c(c(O)c2C1=O)C[C@](C)(O)[C@H](O)[C@H]3O [BOSTRYCIN] | – | 3.12 (≈ 1.05 µg/mL) | –
12.5 (≈ 4.05 µg/mL) | 1.56 (≈ 0.506 µg/mL) | 25 (≈ 8.11 µg/mL) | > 100 | 12.5 (≈ 4.05 µg/mL) | 1.56 (≈ 0.506 µg/mL) | 25 (≈ 8.11 µg/mL) | 6.25 (≈ 2.03 µg/mL) | COc1cc(O)c2c(c1O)[C@H](O)[C@H]1C[C@](C)(O)[C@H](O)C[C@@H]1C2=O | > 50 | 12.5 (≈ 4.05 µg/mL) | –
3.12 (≈ 0.999 µg/mL) | 3.12 (≈ 0.999 µg/mL) | 200 (≈ 64.1 µg/mL) | 3.12 (≈ 0.999 µg/mL) | 3.12 (≈ 0.999 µg/mL) | 3.12 (≈ 0.999 µg/mL) | 3.12 (≈ 0.999 µg/mL) | 1.56 (≈ 0.5 µg/mL) | COc1cc(O)c2c(c1O)C(=O)C1=C(C[C@@H](O)[C@@](C)(O)C1)C2=O | – | 3.12 (≈ 0.999 µg/mL) | –
> 200 | 3.12 (≈ 1.18 µg/mL) | > 200 | > 200 | 3.12 (≈ 1.18 µg/mL) | > 200 | > 200 | > 200 | COC1=CC(=O)c2c(O)c3c(c(O)c2C1=O)C[C@](C)(O)[C@H](OC(C)=O)[C@H]3O | 2.72 | > 200 | –
